The target in series [1] is Tyrosine-protein kinase ABL1 (Homo sapiens, UniProt P00519, M351T). The series can be described thus: Inhibition of Abl1 kinase M351T mutant (unknown origin). Summed up:
(§1)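 Biochemical inhibition assays run by a contract screening service as a panel: ABL1 mutants H396P, M351T, Q252H, T315I and Y253F, plus P38α/MAPK14.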

Series [2] deals with T1, Tyrosine-protein kinase ABL1 (Homo sapiens, UniProt P00519). The series can be described thus: Inhibition of Abl1 kinase (unknown origin) using Tyr 6 peptide as substrate assessed as residual enzyme activity after every 10 secs measured for 10 mins.
Series [3] addresses Mitogen-activated protein kinase 14 (Homo sapiens, UniProt Q16539). The series can be described thus: Inhibition of P38alpha (unknown origin). The gist of the method: as §1
Series [4] deals with T1, Tyrosine-protein kinase ABL1. Nature of the series: Inhibition of Abl1 kinase (unknown origin) using Tyr 6 peptide as substrate assessed as residual enzyme activity after every 10 secs measured for 10 mins by platform assay.
Series [5] can be described thus: Intrinsic clearance in human liver microsomes. It counts as ADME, Microsome. As to conditions: read-out: CLH. Summed up:
(§2)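 In vitro ADME run by a contract lab: human microsomal stability and parallel artificial membrane permeability assay (PAMPA).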
Background: Microsomes from liver hold many membrane-bound enzymes, among them those of drug oxidation.

Series [6] has as its target T2, Tyrosine-protein kinase ABL2 (Homo sapiens, UniProt P42684). Nature of the series: Inhibition of Abl2 kinase (unknown origin) using Tyr 6 peptide as substrate assessed as residual enzyme activity after every 10 secs measured for 10 mins.
Series [7] in a line: Apparent permeability of the compound by PAMPA assay. It counts as ADME. The gist of the method: as §2
Background: PAMPA measures passive passage across an artificial lipid membrane.

In series [8] the target is T2, Tyrosine-protein kinase ABL2. The series can be described thus: Inhibition of Abl2 kinase (unknown origin) using Tyr 6 peptide as substrate assessed as residual enzyme activity after every 10 secs measured for 10 mins by platform assay.
The target in series [9] is Tyrosine-protein kinase ABL1 (Homo sapiens, UniProt P00519, Q252H). The series can be described thus: Inhibition of Abl1 kinase Q252H mutant (unknown origin). The gist of the method: as §1
Series [10] has as its target Tyrosine-protein kinase ABL1 (Homo sapiens, UniProt P00519, T315I). The series can be described thus: Inhibition of Abl1 kinase T315I mutant (unknown origin). The gist of the method:
as §1

For series [11], the target named is T1, Tyrosine-protein kinase ABL1. Nature of the series: Inhibition of wild type Abl1 kinase (unknown origin).
The target in series [12] is Tyrosine-protein kinase ABL1 (Homo sapiens, UniProt P00519, Y253F). Nature of the series: Inhibition of Abl1 kinase Y253F mutant (unknown origin). The gist of the method:
as §1

Series [13] addresses Tyrosine-protein kinase ABL1 (Homo sapiens, UniProt P00519, H396P). Nature of the series: Inhibition of Abl1 kinase H396P mutant (unknown origin). The gist of the method:
as §1

T2 sequence (P42684 whole entry): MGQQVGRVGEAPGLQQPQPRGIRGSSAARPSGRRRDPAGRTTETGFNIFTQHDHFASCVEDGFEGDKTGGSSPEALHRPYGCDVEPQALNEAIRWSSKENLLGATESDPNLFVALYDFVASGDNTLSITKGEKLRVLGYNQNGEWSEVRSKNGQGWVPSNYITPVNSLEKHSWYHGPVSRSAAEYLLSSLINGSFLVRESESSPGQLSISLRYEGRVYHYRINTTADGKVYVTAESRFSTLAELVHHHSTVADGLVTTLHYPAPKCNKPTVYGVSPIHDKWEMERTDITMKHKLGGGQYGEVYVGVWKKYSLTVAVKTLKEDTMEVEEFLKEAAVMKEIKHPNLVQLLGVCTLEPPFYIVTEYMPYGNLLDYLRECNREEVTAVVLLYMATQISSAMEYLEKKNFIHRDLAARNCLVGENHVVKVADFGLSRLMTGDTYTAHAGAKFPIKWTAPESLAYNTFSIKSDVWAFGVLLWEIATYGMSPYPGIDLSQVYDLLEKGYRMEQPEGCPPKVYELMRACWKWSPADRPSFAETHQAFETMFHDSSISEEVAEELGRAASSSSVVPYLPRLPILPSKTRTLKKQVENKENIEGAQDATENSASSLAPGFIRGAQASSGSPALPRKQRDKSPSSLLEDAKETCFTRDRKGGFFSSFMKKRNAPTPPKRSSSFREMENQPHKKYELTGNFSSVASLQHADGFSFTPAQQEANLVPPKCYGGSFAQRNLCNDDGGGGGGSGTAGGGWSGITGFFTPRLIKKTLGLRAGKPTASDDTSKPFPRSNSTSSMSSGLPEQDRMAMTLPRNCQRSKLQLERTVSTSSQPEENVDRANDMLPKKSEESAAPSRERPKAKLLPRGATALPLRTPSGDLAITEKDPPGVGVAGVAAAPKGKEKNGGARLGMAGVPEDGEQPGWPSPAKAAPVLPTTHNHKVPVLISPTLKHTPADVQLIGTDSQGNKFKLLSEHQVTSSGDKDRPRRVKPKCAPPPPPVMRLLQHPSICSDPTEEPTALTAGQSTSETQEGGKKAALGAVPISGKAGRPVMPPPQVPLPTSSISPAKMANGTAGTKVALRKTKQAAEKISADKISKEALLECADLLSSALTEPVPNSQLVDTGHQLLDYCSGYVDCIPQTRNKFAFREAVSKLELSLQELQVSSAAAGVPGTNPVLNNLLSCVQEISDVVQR
Chain of Mitogen-activated protein kinase 14 (Q16539 whole entry): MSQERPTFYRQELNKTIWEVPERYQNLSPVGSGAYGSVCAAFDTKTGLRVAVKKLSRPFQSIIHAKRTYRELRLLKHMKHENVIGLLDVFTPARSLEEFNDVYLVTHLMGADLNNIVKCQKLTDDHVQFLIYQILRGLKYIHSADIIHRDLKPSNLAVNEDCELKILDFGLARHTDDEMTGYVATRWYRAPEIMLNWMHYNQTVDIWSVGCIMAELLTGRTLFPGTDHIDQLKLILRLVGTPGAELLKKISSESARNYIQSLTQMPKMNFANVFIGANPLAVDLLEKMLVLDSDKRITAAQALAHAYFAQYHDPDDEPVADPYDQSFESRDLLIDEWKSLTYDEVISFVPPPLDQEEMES

As to `Cc1ccc(C(=O)Nc2ccc(CN3CCN(C)CC3)c(C(F)(F)F)c2)cc1C#Cc1cncc2nccn12`, the 50% inhibitory concentration (IC50) in [1] was found to be 0.3 nM; in series [2], 1 nM; in series [3] it was 43 nM; in series [4], 0.2 nM; in series [6], 1 nM; in series [8], 2 nM. In addition, the IC50 in [9] worked out at 0.5 nM; in [10], 0.4 nM; in [11] it was 0.6 nM; in series [12] it was 0.3 nM; in [13] it was 0.3 nM. Moreover, the microsomal CLint in series [5] came out at 90 µL/min/mg. Besides, the apparent permeability (Papp) in series [7] was found to be 26 ×10⁻⁶ cm/s.

`CN1CCN(Cc2ccc(NC(=O)Nc3cc(C#Cc4cnc5cnccn45)n(C)n3)cc2C(F)(F)F)CC1`: the IC50 in series [1] came out at 0.5 nM; in series [2], 7 nM; in series [3], 35 nM; in series [4] it was 0.4 nM; in series [6] it was 10 nM; in [8] it was 3 nM. Moreover, the IC50 in series [9] stood at 1 nM; in series [10], 0.8 nM; in series [11] it was 1 nM; in [12], 0.4 nM; in series [13] it was 0.3 nM. In series [5], the microsomal CLint worked out at 51 µL/min/mg. For the same compound, in [7], the apparent permeability coefficient (Papp) came to 0.2 ×10⁻⁶ cm/s.

Take `CN1CCN(Cc2ccc(NC(=O)Nc3cc(C#Cc4cnc5cccnn45)n(C)n3)cc2C(F)(F)F)CC1`: the concentration for half-maximal inhibition (IC50) worked out at 0.4 nM in [1]; 12 nM in series [2]; 24 nM in [3]; 27 nM in [4]; 6 nM in series [6]; 47 nM in [8]. The IC50 in [9] is 0.7 nM; in series [10] it was 0.4 nM; in [11] it was 1 nM; in series [12], 0.4 nM; in [13], 0.2 nM. Moreover, the microsomal CLint in series [5] came out at 29 µL/min/mg. Further, in series [7], the Papp was determined as 2 ×10⁻⁶ cm/s.

Turning to `CN1CCN(Cc2ccc(NC(=O)Nc3cc(C#Cc4cncc5nccn45)n(C)n3)cc2C(F)(F)F)CC1`, the IC50 in [1] came to 0.9 nM; in series [2], 12 nM; in series [3], 35 nM; in series [4] it was 2 nM; in [6], 15 nM; in [8], 11 nM. The IC50 in series [9] is 1.6 nM; in series [10], 1.9 nM; in [11] it was 1.6 nM; in series [12], 0.9 nM; in series [13], 0.7 nM. In series [5], the microsomal CLint was found to be 76 µL/min/mg. Moreover, the apparent permeability (Papp) in [7] was determined as 0.1 ×10⁻⁶ cm/s.

Broadly, the IC50 is the concentration that inhibits the measured activity by half. As usually defined, the Papp is a coefficient for how fast a substance crosses the barrier.

For the origin of these results see ChEMBL document CHEMBL2321864, “Rapid discovery of a novel series of Abl kinase inhibitors by application of an integrated microfluidic synthesis and screening platform” (J Med Chem, 2013).
